Experimental data gathered from unrelated publications.
pEC50: −log10 of the molar value. ≈ marks a conversion by molar mass, not a printed value.

CCCCC[C@H](O)/C=C/[C@H]1[C@H](O)CC(=O)[C@@H]1C/C=C\CCCC(=O)O
activity vs control (Cryptosporidium parvum; parasite growth, imaging; HCT-8; 50 µM, 24 h, intracellular): 88.5%

O=C1NC(=S)N/C1=C\c1ccc(-c2ccc(N(c3ccccc3)c3ccccc3)cc2)c2ccccc12
MIC (Streptococcus pneumoniae; microbial growth, broth dilution; ATCC49619): > 1000 µg/mL

O=C(O)c1cn(C2CC2)c2cc(N3CCNCC3)c(F)cc2c1=O
IC50 (Klebsiella pneumoniae; microbial growth, broth dilution; ATCC700603): 0.25 µg/mL (≈ 0.754 µM)

O=C1NC(=S)N/C1=C\c1c2ccccc2c(-c2ccc(N(c3ccccc3)c3ccccc3)cc2)c2ccccc12
MBC (Streptococcus pneumoniae; microbial killing, broth dilution; ATCC49619): > 1000 µg/mL

O=C1C=C(OCc2cn(-c3ccc([N+](=O)[O-])cc3)nn2)C(=O)c2ccccc21
IC50 (Klebsiella pneumoniae; microbial growth, broth dilution; ATCC700603): 370 µg/mL (≈ 983 µM)

N#CC(=Cc1ccc(Cl)cc1)C1=NC(=O)C(=Cc2cn(-c3ccccc3)nc2-c2ccccc2)S1
inhibition zone (Klebsiella pneumoniae; microbial growth, well diffusion; 100000 µg/mL): 21 mm

O=C(O)CN1C(=O)/C(=C/c2ccc(-c3ccc(N(c4ccccc4)c4ccccc4)cc3)c3ccccc23)NC1=S
MBC (Streptococcus pneumoniae; microbial killing, broth dilution; ATCC49619): > 1000 µg/mL

Cc1c(NN=C2SC(CC#N)=NC2=O)c(=O)n(-c2ccccc2)n1C
inhibition zone (Klebsiella pneumoniae; microbial growth, well diffusion; 100000 µg/mL): 15 mm

NCCCCCN
activity vs control (Cryptosporidium parvum; parasite growth, imaging; HCT-8; 1 mM, 24 h, intracellular): 96.3%

N#CC(=Cc1cn(-c2ccccc2)nc1-c1ccccc1)C1=NC(=O)CS1
inhibition zone (Klebsiella pneumoniae; microbial growth, well diffusion; 100000 µg/mL): 27 mm

CN(C)CC(=O)O
activity vs control (Cryptosporidium parvum; parasite growth, imaging; HCT-8; 1 mM, 24 h, intracellular): 105%

CCOC(=O)c1c(N)csc1-c1cn(-c2ccccc2)nc1-c1ccc(C)cc1
MBC (Klebsiella pneumoniae; microbial killing, broth dilution): 0.25 µg/mL (≈ 0.62 µM)

Cc1ccc(C(C)C)cc1OCc1cn(-c2ccc(S(N)(=O)=O)cc2)nn1
IC50 (Klebsiella pneumoniae; microbial growth, broth dilution; ATCC700603): 602 µg/mL (≈ 1560 µM)

O=C(O)CN1C(=O)/C(=C/c2ccc(-c3ccc(N(c4ccccc4)c4ccccc4)cc3)cc2)SC1=S
MIC (Streptococcus pneumoniae; microbial growth, broth dilution; ATCC49619): 15.6 µg/mL (≈ 29.8 µM)

Cc1c(CN(C)C(=O)/C=C/c2cnc3c(c2)CC(CCN)C(=O)N3)oc2ccccc12.Cl (centres unmarked)
MIC (Klebsiella pneumoniae; microbial growth, broth dilution; BAA2342): 16 µg/mL

NCCCCC(=O)O
activity vs control (Cryptosporidium parvum; parasite growth, imaging; HCT-8; 1 mM, 24 h, intracellular): 102%

NS(=O)(=O)c1ccc(-n2cc(COc3cccc4cccnc34)nn2)cc1
IC50 (Klebsiella pneumoniae; microbial growth, broth dilution; ATCC700603): 866 µg/mL (≈ 2270 µM)

O=C(O)c1cccnc1
activity vs control (Cryptosporidium parvum; parasite growth, imaging; HCT-8; 1 mM, 24 h, intracellular): 90.3%

Cc1ccc(-n2cc(COc3cc(C(C)C)ccc3C)nn2)cc1
IC50 (Klebsiella pneumoniae; microbial growth, broth dilution; ATCC700603): 246 µg/mL (≈ 766 µM)

Oc1ccc2cc[nH]c2c1
pEC50 (Cryptosporidium parvum; parasite growth; HCT-8; 24 h, intracellular): 3.14

Clc1ccc(-n2cc(COc3cccc4cccnc34)nn2)cc1
IC50 (Klebsiella pneumoniae; microbial growth, broth dilution; ATCC700603): 554 µg/mL (≈ 1650 µM)

CN[C@H](CC(C)C)C(=O)N[C@H]1C(=O)N[C@@H](CC(N)=O)C(=O)N[C@H]2C(=O)N[C@H]3C(=O)N[C@H](C(=O)N[C@H](C(=O)O)c4cc(O)cc(O)c4-c4cc3ccc4O)[C@H](O)c3ccc(c(Cl)c3)Oc3cc2cc(c3O[C@@H]2O[C@H](CO)[C@@H](O)[C@H](O)[C@H]2O[C@H]2C[C@](C)(N)[C@H](O)[C@H](C)O2)Oc2ccc(cc2Cl)[C@H]1O
MIC (Streptococcus pneumoniae; microbial growth, broth dilution; ATCC49619): 0.24 µg/mL (≈ 0.166 µM)

c1ccc(-n2cc(COc3cccc4cccnc34)nn2)cc1
IC50 (Klebsiella pneumoniae; microbial growth, broth dilution; ATCC700603): 401 µg/mL (≈ 1330 µM)

CC(C)(NC(=O)c1cc2c(Cl)cc(Cl)cc2[nH]1)c1cn(Cc2ccccc2)nn1
inhibition (Cryptosporidium parvum; parasite growth, imaging; HCT-8; 11 µM, 72 h, intracellular): > 60%

O=C1NC(=S)N/C1=C\c1ccc(-c2ccc(N(c3ccccc3)c3ccccc3)cc2)cc1
MBC (Streptococcus pneumoniae; microbial killing, broth dilution; ATCC49619): > 1000 µg/mL

Cc1cccc2[nH]ccc12
EC90 (Cryptosporidium parvum; parasite growth; HCT-8; 24 h, intracellular): 552 µM

Cc1ccc(C(C)C)cc1OS(=O)(=O)c1ccccc1
IC50 (Klebsiella pneumoniae; microbial growth, broth dilution; ATCC700603): 117 µg/mL

CC(C)(NC(=O)c1cc2c(Cl)cc(Cl)cc2[nH]1)c1cn(Cc2cccc(Cl)c2)nn1
inhibition (Cryptosporidium parvum; parasite growth, imaging; HCT-8; 11 µM, 72 h, intracellular): > 60%

O=C(O)CN1C(=O)/C(=C/c2ccc(-c3ccc(N(c4ccccc4)c4ccccc4)cc3)cc2)NC1=S
MIC (Streptococcus pneumoniae; microbial growth, broth dilution; ATCC49619): 62.5 µg/mL (≈ 124 µM)

CC(C)(NC(=O)c1cc2c(Cl)cc(Cl)cc2[nH]1)c1cn(Cc2ccccc2Cl)nn1
inhibition (Cryptosporidium parvum; parasite growth, imaging; HCT-8; 11 µM, 72 h, intracellular): > 60%

COc1cccc2cc[nH]c12
EC90 (Cryptosporidium parvum; parasite growth; HCT-8; 24 h, intracellular): 682 µM

O=C1NC(=S)S/C1=C\c1c2ccccc2c(-c2ccc(N(c3ccccc3)c3ccccc3)cc2)c2ccccc12
MBC (Streptococcus pneumoniae; microbial killing, broth dilution; ATCC49619): > 1000 µg/mL
